Results published in ChEMBL document CHEMBL4041494, “Simple synthesis of endophenazine G and other phenazines and their evaluation as anti-methicillin-resistant Staphylococcus aureus agents” (Eur J Med Chem, 2017).
Values after ≈ are worked out from the molar mass of the structure shown. Active and inactive are the calls of the source. The rule behind the calls is not given here.

What was measured:
[1] = test system: Staphylococcus aureus; test: Antibacterial activity against methicillin-resistant Staphylococcus aureus LAC JE2 after 24 hrs by broth microdilution assay; assay type: functional; conditions: LAC JE2, 24 h
Method in brief: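 Broth microdilution per ASM Clinical Microbiology Procedures Handbook (3rd ed.). Compound stock at pH 7, serial 2-fold dilutions in cation-adjusted Mueller Hinton II broth with 5% DMSO. Inoculum from direct colony suspension at 0.5 McFarland, 10 ul per well. Static incubation at 37°C for 24 h. MIC is the lowest concentration with no visible growth. Vancomycin positive control, medium-only negative control.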

[2] = test system: Staphylococcus aureus; test: Antibacterial activity against methicillin-resistant Staphylococcus aureus after 24 hrs by broth microdilution assay
[3] = test system: HaCaT; test: Cytotoxicity against human HaCaT cells assessed as reduction in cell viability by CellTiter blue assay; assay type: cell-based
Method in brief: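 HaCaT keratinocytes. Compound dissolved in 2:3 NaOH (0.01 M)/DMSO, diluted in DMEM with 10% FBS and 1% penicillin-streptomycin to 4 mM top concentration (3% DMSO), then serially diluted in DMEM. Viability read by CellTiter-Blue, following resazurin absorbance change on a spectrophotometer. Absorbance plotted against concentration and IC50 calculated.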

[4] = species on record: Equus caballus; test: Induction of equine heart cytochrome-c reduction at 25 to 100 uM measured for 900 sec at 30 sec time interval in presence of NADPH by photospectrometric method; assay type: functional
Method in brief: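 Compound stock 10 mM in 95% DMSO/5% 0.1 M NaOH, diluted in DPBS to 200 μM and serially diluted, keeping 5% DMSO/NaOH. NADPH 100 μM, then cytochrome c 20 μM added. Absorbance at 550 nm read, with 700 nm as baseline correction. Controls: cyt-c alone, cyt-c plus NADPH, and buffer alone.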

[5] = test system: Staphylococcus aureus; test: Induction of membrane disruption in methicillin-resistant Staphylococcus aureus LAC JE2 at 1 to 10 times MIC measured at 15 mins interval for 4 hrs by propidium iodide staining based fluorescence assay; assay type: functional
Method in brief: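 S. aureus JE2 resuspended in PBS to OD600 1.0 and treated with 1X, 2X or 10X MIC. Propidium iodide fluorescence (RFU) read in a plate reader every 15 min for 4 h.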

[6] = test system: Staphylococcus aureus; test: Induction of membrane disruption in methicillin-resistant Staphylococcus aureus LAC JE2 at 1 to 10 times MIC by propidium iodide staining based confocal microscopic method; assay type: functional
[7] = Induction of ROS generation at 0.11 to 0.55 mM measured for 500 sec at 30 sec time interval in presence of NADPH by ABDA staining based photospectrometric method
Method in brief: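 Compound 10 mM in 95% DMSO/5% 0.1 M NaOH, serially diluted keeping 5% DMSO/NaOH in DPBS. NADPH 100 μM and ABDA 5 μM final added. Superoxide followed as ABDA decay at 479 nm. Triplicate per concentration. Controls: ABDA alone in buffer, and buffer alone.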

[8] = Induction of ROS generation by HPF staining based flow cytometry
[9] = test system: Staphylococcus aureus; test: Bacteriostatic activity against methicillin-resistant Staphylococcus aureus LAC JE2 at 10 times MIC by serial dilution method; assay type: functional
Method in brief: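 Overnight culture diluted 1:1000 into fresh CAMHB and grown 2 h at 37°C with agitation. 1-ml aliquots then treated with 10X MIC of compound. Samples taken every 2 h, and viability counted by serial dilution and plating on tryptic soy agar.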

Structure (SMILES)	MIC [1] [µg/mL]	other results
COC(=O)c1cccc2nc3cccc(Br)c3nc12	128 (≈ 404 µM)	–
Cc1cccc2nc3cccc(C(=O)O)c3nc12	32 (≈ 134 µM)	–
CN(C)C(=O)c1cccc2nc3cccc(Br)c3nc12	> 128	–
COC(=O)c1cccc2nc3cccc(/C=C/C(C)(C)O)c3nc12	128 (≈ 397 µM)	–
NC(=O)c1cccc2nc3ccccc3nc12	–	MIC [2]: 64 µg/mL (≈ 287 µM)
COC(=O)c1cccc2nc3cccc(C)c3nc12	64 (≈ 254 µM)	–
O=C(O)c1cccc2nc3ccccc3nc12 [PHENAZINE-1-CARBOXYLIC ACID]	–	MIC [2]: 64 µg/mL (≈ 285 µM)
COC(=O)c1cccc2nc3c(Br)cccc3nc12	> 128	–
CN(C)C(=O)c1cccc2nc3cccc(/C=C/C(C)(C)O)c3nc12	> 128	–
CC(C)(O)CCc1cccc2nc3cccc(C(=O)O)c3nc12	64 (≈ 206 µM)	–
COC(=O)c1cccc2nc3ccccc3nc12	–	MIC [2]: 128 µg/mL (≈ 537 µM)
O=C(O)c1cccc2nc3cccc(Br)c3nc12	32 (≈ 106 µM)	IC50 [3]: 345 µM
CN(C)C(=O)c1cccc2nc3c(/C=C/C(C)(C)O)cccc3nc12	> 128	Activity [4]: Active
O=C(O)c1cccc2nc3c(Br)cccc3nc12	128 (≈ 422 µM)	–
CC(C)(O)/C=C/c1cccc2nc3cccc(C(=O)O)c3nc12	32 (≈ 104 µM)	Activity [5]: inactive; Activity [6]: inactive; Activity [4]: Active; Activity [7]: inactive; Activity [8]: inactive; Activity [9]: Active; IC50 [3]: 306 µM
O=C(O)c1cccc2nc3cccc(Cl)c3nc12	16 (≈ 61.9 µM)	–
NC(=O)c1cccc2nc3cccc(F)c3nc12	> 128	–
O=C(O)c1cccc2nc3cccc(F)c3nc12	64 (≈ 264 µM)	–
CC(C)(O)/C=C/c1cccc2nc3cccc(C#N)c3nc12	128 (≈ 442 µM)	–
O=C(O)c1cccc2nc3cc(Br)ccc3nc12	64 (≈ 211 µM)	–
N#Cc1cccc2nc3cccc(Br)c3nc12	> 128	–
CS(=O)(=O)NC(=O)c1cccc2nc3cccc(Cl)c3nc12	2 (≈ 5.96 µM)	Activity [5]: inactive; Activity [6]: inactive; Activity [4]: Active; Activity [7]: inactive; Activity [8]: inactive; Activity [9]: Active; IC50 [3]: 193 µM
CS(=O)(=O)NC(=O)c1cccc2nc3cccc(Br)c3nc12	4 (≈ 10.5 µM)	IC50 [3]: 118 µM
CC(C)(O)/C=C/c1cccc2nc3c(C(=O)O)cccc3nc12	128 (≈ 415 µM)	–
COC(=O)c1cccc2nc3c(/C=C/C(C)(C)O)cccc3nc12	128 (≈ 397 µM)	–
